Published values of several laboratories.
Target: Serine/threonine-protein kinase 10 (STK10, Homo sapiens, UniProt O94804)

For `CN(C)c1ncc(F)c(-c2cnn3ncccc23)n1`, the remaining binding was 42% (binding; 1 µM).
For `O=C(O)[C@@H]1[C@@H](Cn2nnc3ccccc3c2=O)CC[C@H]1C(=O)c1ccc(OCCC2CCOCC2)cc1`, the remaining binding was 84% (cell-free assay, competition with immobilised ligand; 1 µM).
For `FC(F)(F)Oc1cccc(-c2cnc3ccc(-c4ccncc4)nn23)c1`, the remaining binding was 0.3% (binding, competition with immobilised ligand; 5 µM).
With `Nc1ncc2c(n1)-c1c([nH]c3ccc(C#CC4CC4)cc13)CCCC2` the remaining binding was 99% (binding, competition with immobilised ligand; 1 µM).
The remaining binding of `N[C@H]1CCN(c2nccc(-c3cnn4ncccc34)n2)C1` is reported as 98% (binding; 1 µM).
For `O=C(NCC1CCOCC1)c1n[nH]cc1NC(=O)c1c(F)cccc1F`, the remaining binding was 100% (binding, competition with immobilised ligand; 1 µM).
With `CNC(=O)[C@@H]1CC[C@@H](n2c(-c3ccc4cnccc4c3)nc3ccc(C(=O)NCc4cccc(C(N)=O)c4)cc32)C1` the remaining binding was 83% (binding, competition with immobilised ligand; 1 µM).
`Cn1cc(Cl)c2c(Oc3c(F)cc(Nc4cc(Cl)nc(N)n4)cc3F)ccnc21` has a remaining binding of 100% (cell-free assay, competition with immobilised ligand; 0.1 µM).
`C[C@@H]1CCN(c2nccc(-c3cnn4ncccc34)n2)C1` has a remaining binding of 98% (binding; 1 µM).
`CN(C)C(=O)Cn1cc(-c2nc([C@@](C)(c3ccc(-c4cnc(N)nc4)cc3)C3CC3)no2)cn1` gave a remaining binding of 89% (cell-free assay, competition with immobilised ligand; 1 µM).
With `Cc1cnc(Nc2ccc(C(=O)N3CCC(N4CCCC4)CC3)cc2)nc1-c1cc2ccccc2s1` the remaining binding was 14% (binding, competition with immobilised ligand; 1 µM).
For `F[C@@H]1CCN(c2nccc(-c3cnn4ncccc34)n2)C1`, the remaining binding was 90% (binding; 1 µM).
`COc1ncc2cc3ccccc3nc2c1C#N` gave a remaining binding of 100% (cell-free assay, competition with immobilised ligand; 5 µM).
With `CN(CCCC(F)(F)F)c1nccc(-c2cnn3ncccc23)n1` the remaining binding was 100% (binding; 1 µM).
`CC1=C(C#N)[C@@H](c2ccc3[nH]nc(C)c3c2)C(C#N)=C(c2ccc(Cl)cc2)N1` gave a remaining binding of 100% (cell-free assay, competition with immobilised ligand; 1 µM).
`O=C(NCCCN1CCOCC1)c1ccc(Nc2nccc(-c3cc4ccccc4s3)n2)cc1` has a remaining binding of 94% (binding, competition with immobilised ligand; 1 µM).
With `CC(C)CC(=O)N1CCc2nc(-c3ccc(Br)cc3)nc(N(C)Cc3ccccc3)c2C1` the remaining binding was 100% (cell-free assay, competition with immobilised ligand; 0.1 µM).
The remaining binding of `CN(C)c1nccc(-c2cnc3ncccn23)n1` is reported as 100% (binding; 1 µM).
With `CS(=O)(=O)NCC[C@H](NC(=O)c1cncc2c1cnn2-c1ccc(F)cc1)c1ccnc(S(C)(=O)=O)c1` the remaining binding was 100% (cell-free assay, competition with immobilised ligand; 1 µM).
With `O=C(NCCCN1CCOCC1)c1ccc(Nc2ncc(Cl)c(-c3ccc(Cl)s3)n2)cc1` the remaining binding was 57% (binding, competition with immobilised ligand; 1 µM).
